Test results from ChEMBL document CHEMBL2417366, “Synthesis of novel isothiazolopyridines and their in vitro evaluation against Mycobacterium and Propionibacterium acnes” (Bioorg Med Chem, 2013).
≈ marks a conversion by molar mass, not a printed value. Calls of active or inactive are those of the source. No cut-off for these calls is given here.

Key:
[1] = tested on: Mycobacterium tuberculosis; experiment: Antibacterial activity against Mycobacterium tuberculosis assessed as growth inhibition; type: functional
[2] = tested on: Mycolicibacterium fortuitum; experiment: Antibacterial activity against Mycobacterium fortuitum PCM 672 assessed as growth inhibition after 48 hrs by microplate Alamar blue assay; type: functional; conditions: PCM 672, 48 h
Outline: (§1)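 M. fortuitum PCM 672 pre-grown in liquid 79 medium at 37°C for 24 h under aerobic conditions, then diluted to about 2 x 10^5 cfu/mL. Compounds were DMSO stocks (1 mg/mL) diluted in medium, tested at 0.97-250 µg/mL. Incubated at 37°C for 48 h, then Alamar Blue plus 20% Tween 80 added for 2 h more. Read by fluorescence. MIC was the lowest concentration preventing the blue-to-pink change (≥90% growth inhibition). Run two or three times; means and standard error reported.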

Cutibacterium acnes [3] = experiment: Antibacterial activity against Propionibacterium acnes PCM 2400 assessed as growth inhibition up to 250 ug/mL after 48 hrs by microplate Alamar blue assay; type: functional, organism-based
[4] = tested on: Mycolicibacterium fortuitum; experiment: Antibacterial activity against Mycobacterium fortuitum PCM 672 assessed as growth inhibition up to 250 ug/mL after 48 hrs by microplate Alamar blue assay; type: functional, organism-based; outline: as §1
Mycobacterium avium [5] = experiment: Antibacterial activity against Mycobacterium avium assessed as growth inhibition; type: functional
Mycobacterium avium [6] = experiment: Antibacterial activity against Mycobacterium avium assessed as growth inhibition at 2 ug/mL relative to control; type: functional; conditions: read-out: GI
Cutibacterium acnes [7] = experiment: Antibacterial activity against Propionibacterium acnes PCM 2400 assessed as growth inhibition after 48 hrs by microplate Alamar blue assay; type: functional; conditions: PCM 2400, 48 h
[8] = tested on: Mycobacterium tuberculosis; experiment: Antibacterial activity against Mycobacterium tuberculosis H37Rv assessed as growth inhibition up to 250 ug/mL by BACTEC 460 radiometric assay; type: functional, organism-based
[9] = tested on: Mycobacterium tuberculosis; experiment: Antibacterial activity against Mycobacterium tuberculosis H37Rv assessed as growth inhibition by BACTEC 460 radiometric assay; type: functional
Outline: (§2)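 Serial dilutions started at 6.25 μg/mL against H37Rv in BACTEC 12B medium, read on the BACTEC 460 radiometric system. MIC was taken as the lowest concentration inhibiting 99% of the inoculum.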

[10] = Selectivity index, ratio of IC50 for African green monkey Vero cells to MIC99 for Mycobacterium tuberculosis H37Rv; type: functional
Outline: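 Cytotoxicity was measured in VERO cells by serial dilution starting at 10× MIC where solubility in culture medium allowed, giving an IC50. SI = VERO IC50 ÷ MIC (99% inhibition) against M. tuberculosis H37Rv from the BACTEC 460 radiometric assay.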

[11] = tested on: Mycobacterium tuberculosis; experiment: Antibacterial activity against Mycobacterium tuberculosis H37Rv assessed as growth inhibition at 6.25 ug/mL by BACTEC 460 radiometric assay relative to control; type: functional; conditions: read-out: GI
Outline: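 M. tuberculosis H37Rv grown in BACTEC 12B medium and tested once at 6.25 μg/mL in a primary screen. Growth was read radiometrically on the BACTEC 460 system and reported as % inhibition.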

Mycobacterium avium [12] = experiment: Antibacterial activity against Mycobacterium avium assessed as growth inhibition at 12.5 ug/mL relative to control; type: functional, organism-based
Vero = experiment: Cytotoxicity against African green monkey Vero cells; type: cell-based; conditions: Chlorocebus sabaeus
Outline: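 VERO cells were exposed to serially diluted compound, starting at 10 x MIC where solubility in culture medium allowed. IC50 was determined, and the selectivity index was taken as VERO IC50 divided by the M. tuberculosis H37Rv MIC.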

[13] = tested on: Mycolicibacterium fortuitum; experiment: Bacteriostatic activity against Mycobacterium fortuitum PCM 672 at 0.97 to 250 ug/mL after 48 hrs by microplate Alamar blue assay relative to control; type: functional; outline: as §1
Cutibacterium acnes [14] = experiment: Induction of Propionibacterium acnes PCM 2400 replication at 3.9 to 15.6 ug/mL after 48 hrs by microplate Alamar blue assay relative to control; type: organism-based
Cutibacterium acnes [15] = experiment: Induction of Propionibacterium acnes PCM 2400 replication at 0.97 to 250 ug/mL after 48 hrs by microplate Alamar blue assay relative to control; type: organism-based
Cutibacterium acnes [16] = experiment: Bacteriostatic activity against Propionibacterium acnes PCM 2400 at 0.97 to 250 ug/mL after 48 hrs by microplate Alamar blue assay relative to control; type: functional
[17] = tested on: Mycolicibacterium fortuitum; experiment: Induction of Mycobacterium fortuitum PCM 672 replication at 0.97 to 250 ug/mL after 48 hrs by microplate Alamar blue assay relative to control; type: organism-based; outline: as §1
Cutibacterium acnes [18] = experiment: Induction of Propionibacterium acnes PCM 2400 replication at 15.6 ug/mL after 48 hrs by microplate Alamar blue assay relative to control; type: organism-based
[19] = tested on: Mycobacterium tuberculosis; experiment: Antibacterial activity against Mycobacterium tuberculosis H37Rv assessed as growth inhibition at 0.125 ug/mL by BACTEC 460 radiometric assay relative to control; type: functional; conditions: read-out: GI
[20] = tested on: Mycobacterium tuberculosis; experiment: Antibacterial activity against Mycobacterium tuberculosis H37Rv assessed as growth inhibition; type: functional; conditions: for MIC: Mycobacterium tuberculosis, H37Rv; outline: as §2
[21] = tested on: Mycolicibacterium fortuitum; experiment: Induction of Mycobacterium fortuitum PCM 672 replication at 15.6 to 31.25 ug/mL after 48 hrs by microplate Alamar blue assay relative to control; type: organism-based; outline: as §1

Cc1cc(C)c2c(=O)n(CN3CCN(c4ccc([N+](=O)[O-])cc4)CC3)sc2n1
MIC [1]: < 1 µg/mL | MIC50 [2]: 197 µg/mL (≈ 493 µM) | growth inhibition (GI) (Cutibacterium acnes [3]): inactive | growth inhibition (GI) [4]: inactive | MIC (Mycobacterium avium [5]): < 1 µg/mL

CC[C@H]1OC(=O)[C@H](C)[C@@H](O[C@H]2C[C@@](C)(OC)[C@@H](O)[C@H](C)O2)[C@H](C)[C@@H](O[C@@H]2O[C@H](C)C[C@H](N(C)C)[C@H]2O)[C@](C)(OC)C[C@@H](C)C(=O)[C@H](C)[C@@H](O)[C@]1(C)O [CLARITHROMYCIN]
inhibition of growth at 2 µg/mL (Mycobacterium avium [6]): 98%

COc1ccccc1CN(Cn1sc2nc(C)cc(C)c2c1=O)Cn1sc2nc(C)cc(C)c2c1=O
MIC50 [2]: < 1 µg/mL | MIC90 [2]: < 1 µg/mL | MIC50 (Cutibacterium acnes [7]): 38 µg/mL (≈ 72.8 µM) | growth inhibition (GI) (Cutibacterium acnes [3]): inactive | growth inhibition (GI) [8]: inactive

NNC(=O)c1ccncc1 [ISONIAZID]
MIC50 [2]: 0.322 µg/mL (≈ 2.35 µM) | MIC90 [2]: > 250 µg/mL

Cc1cc(C)c2c(=O)n(CCCN3CCN(c4cccc(Cl)c4)CC3)sc2n1
MIC99 [9]: 6.25 µg/mL (≈ 15 µM) | Selectivity Index [10]: 0.53 | inhibition of growth at 6.25 µg/mL [11]: 100% | growth inhibition (GI) (Mycobacterium avium [12]): inactive | IC50 (Vero): 3.3 µg/mL (≈ 7.91 µM)

CCNC(=O)OCCn1sc2nc(C)cc(C)c2c1=O
MIC50 (Cutibacterium acnes [7]): 6.9 µg/mL (≈ 23.4 µM) | growth inhibition (GI) (Cutibacterium acnes [3]): inactive | inhibition of growth at 6.25 µg/mL [11]: 17%

Cc1cc(C)c2c(=O)n(CCN3CCN(c4ccc([N+](=O)[O-])cc4)CC3)sc2n1
MIC [1]: < 1 µg/mL | MIC50 (Cutibacterium acnes [7]): < 1 µg/mL | MIC90 (Cutibacterium acnes [7]): < 1 µg/mL | growth inhibition (GI) [4]: inactive | MIC (Mycobacterium avium [5]): < 1 µg/mL | inhibition (INH) [13]: 40%

CCCCNC(=O)OCCOc1nsc2nc(C)cc(C)c12
MIC50 [2]: 125 µg/mL (≈ 386 µM) | growth inhibition (GI) [4]: inactive | growth inhibition (GI) [8]: inactive | Activity (Cutibacterium acnes [14]): > 50%

CC[C@H]1OC(=O)[C@H](C)[C@@H](O[C@H]2C[C@@](C)(OC)[C@@H](O)[C@H](C)O2)[C@H](C)[C@@H](O[C@@H]2O[C@H](C)C[C@H](N(C)C)[C@H]2O)[C@](C)(O)C[C@@H](C)C(=O)[C@H](C)[C@@H](O)[C@]1(C)O [ERYTHROMYCIN]
MIC50 (Cutibacterium acnes [7]): < 1 µg/mL | MIC90 (Cutibacterium acnes [7]): < 1 µg/mL

COc1ccc(CN(Cn2sc3nc(C)cc(C)c3c2=O)Cn2sc3nc(C)cc(C)c3c2=O)cc1
growth inhibition (GI) [8]: inactive | Activity (Cutibacterium acnes [15]): 10%

Cc1cc(C)c2c(=O)n(CN(Cc3ccccn3)Cn3sc4nc(C)cc(C)c4c3=O)sc2n1
inhibition (INH) (Cutibacterium acnes [16]): 36% | growth inhibition (GI) (Cutibacterium acnes [3]): inactive | inhibition of growth at 6.25 µg/mL [11]: 4%

CCNC(=O)OCCOc1nsc2nc(C)cc(C)c12
Activity [17]: 10% | MIC50 (Cutibacterium acnes [7]): 184 µg/mL (≈ 623 µM) | growth inhibition (GI) (Cutibacterium acnes [3]): inactive | inhibition of growth at 6.25 µg/mL [11]: 6%

Cc1cc(C)c2c(OCCOC(=O)Nc3ccccc3)nsc2n1
growth inhibition (GI) (Cutibacterium acnes [3]): inactive | growth inhibition (GI) [4]: inactive | growth inhibition (GI) [8]: inactive

Cc1cc(C)c2c(=O)n(CC(=O)N3CCN(C)CC3)sc2n1
MIC99 [9]: 6.25 µg/mL (≈ 19.5 µM) | Selectivity Index [10]: 1.12 | inhibition of growth at 6.25 µg/mL [11]: 100% | IC50 (Vero): 7 µg/mL (≈ 21.8 µM)

CCCCNC(=O)OCCn1sc2nc(C)cc(C)c2c1=O
MIC50 [2]: 125 µg/mL (≈ 386 µM) | growth inhibition (GI) (Cutibacterium acnes [3]): inactive | growth inhibition (GI) [4]: inactive | growth inhibition (GI) [8]: inactive

Cc1cc(C)c2c(=O)n(CN(Cc3ccccc3)Cn3sc4nc(C)cc(C)c4c3=O)sc2n1
Activity (Cutibacterium acnes [18]): 10% | inhibition of growth at 6.25 µg/mL [11]: 6%

COc1ccc(CN(Cn2sc3nc(C)cc(C)c3c2=O)Cn2sc3nc(C)cc(C)c3c2=O)cc1OC
growth inhibition (GI) [4]: inactive | inhibition (INH) [13]: 21% | inhibition of growth at 6.25 µg/mL [11]: 8% | Activity (Cutibacterium acnes [15]): 10%

Cc1cc(C)c2c(=O)n(CCOC(=O)Nc3ccccc3)sc2n1
growth inhibition (GI) (Cutibacterium acnes [3]): inactive | growth inhibition (GI) [4]: inactive | inhibition (INH) [13]: 42% | inhibition of growth at 6.25 µg/mL [11]: 12%

Cc1cc(C)c2c(OCCOCCOc3ccccc3)nsc2n1
growth inhibition (GI) (Cutibacterium acnes [3]): inactive | growth inhibition (GI) [8]: inactive

Cc1cc(C)c2c(=O)n(CC(O)CN3CCC(Cc4ccccc4)CC3)sc2n1 (stereo not drawn)
MIC99 [9]: 6.25 µg/mL (≈ 15.2 µM) | Selectivity Index [10]: 0.25 | inhibition of growth at 6.25 µg/mL [11]: 100% | IC50 (Vero): 1.6 µg/mL (≈ 3.89 µM)

Cc1cc(C)c2c(OCCOC(=O)NC(C)(C)C)nsc2n1
inhibition of growth at 6.25 µg/mL [11]: 16%

CO[C@H]1/C=C/O[C@@]2(C)Oc3c(C)c(O)c4c(O)c(c(/C=N/N5CCN(C)CC5)c(O)c4c3C2=O)NC(=O)/C(C)=C\C=C\[C@H](C)[C@H](O)[C@@H](C)[C@@H](O)[C@@H](C)[C@H](OC(C)=O)[C@@H]1C [RIFAMPIN]
MIC99 [9]: 0.125 µg/mL (≈ 0.152 µM) | inhibition of growth at 0.125 µg/mL [19]: 98% | IC50 (Vero): 58 µg/mL (≈ 70.5 µM)

Cc1cc(C)c2c(=O)n(CCOCCOc3ccccc3)sc2n1
MIC99 [9]: 6.25 µg/mL (≈ 18.1 µM) | Selectivity Index [10]: 0.68 | inhibition of growth at 6.25 µg/mL [11]: 100% | IC50 (Vero): 4.1 µg/mL (≈ 11.9 µM)

Cc1cc(C)c2c(=O)n(CN(Cc3ccccc3Cl)Cn3sc4nc(C)cc(C)c4c3=O)sc2n1
growth inhibition (GI) (Cutibacterium acnes [3]): inactive | growth inhibition (GI) [8]: inactive

Cc1cc(C)c2c(=O)n(CO)sc2n1
growth inhibition (GI) [20]: 65% | MIC [20]: 12.5 µg/mL (≈ 59.5 µM)

O=c1c2ccccc2sn1CO
growth inhibition (GI) [20]: 100% | MIC [20]: 12.5 µg/mL (≈ 69 µM)

Cc1cc(C)c2c(=O)n(CN(Cc3ccc(Cl)cc3)Cn3sc4nc(C)cc(C)c4c3=O)sc2n1
growth inhibition (GI) (Cutibacterium acnes [3]): inactive | growth inhibition (GI) [8]: inactive

Cc1cc(C)c2c(=O)n(CCOC(=O)NC(C)(C)C)sc2n1
MIC90 (Cutibacterium acnes [7]): 3.2 µg/mL (≈ 9.89 µM) | growth inhibition (GI) [8]: inactive | Activity [21]: 10%

Cc1cc(C)c2c(=O)n(CC(O)CN3CCN(c4cccc(C(F)(F)F)c4)CC3)sc2n1 (stereo not drawn)
MIC99 [9]: 1.56 µg/mL (≈ 3.34 µM) | Selectivity Index [10]: 2.69 | inhibition of growth at 6.25 µg/mL [11]: 100% | growth inhibition (GI) (Mycobacterium avium [12]): inactive | IC50 (Vero): 4.2 µg/mL (≈ 9 µM)
